# Active and inactive are the calls of the source. The calls are words filed in the database; no cut-off is given here.
# Columns and labels:
# HEK293 = test: Cytotoxicity against HEK293 cells up to 20 uM; assay type: cell-based; conditions: human
# [1] = molecular target: Dual specificity tyrosine-phosphorylation-regulated kinase 4 (Homo sapiens) (UniProt Q9NR20); test: Inhibition of full length recombinant human GST-tagged DYRK4 expressed in baculovirus expression system at 1 uM by lantha screen kinase binding assay relative to control
# Dual specificity tyrosine-phosphorylation-regulated kinase 4 (Homo sapiens), sequence (Q9NR20 whole entry): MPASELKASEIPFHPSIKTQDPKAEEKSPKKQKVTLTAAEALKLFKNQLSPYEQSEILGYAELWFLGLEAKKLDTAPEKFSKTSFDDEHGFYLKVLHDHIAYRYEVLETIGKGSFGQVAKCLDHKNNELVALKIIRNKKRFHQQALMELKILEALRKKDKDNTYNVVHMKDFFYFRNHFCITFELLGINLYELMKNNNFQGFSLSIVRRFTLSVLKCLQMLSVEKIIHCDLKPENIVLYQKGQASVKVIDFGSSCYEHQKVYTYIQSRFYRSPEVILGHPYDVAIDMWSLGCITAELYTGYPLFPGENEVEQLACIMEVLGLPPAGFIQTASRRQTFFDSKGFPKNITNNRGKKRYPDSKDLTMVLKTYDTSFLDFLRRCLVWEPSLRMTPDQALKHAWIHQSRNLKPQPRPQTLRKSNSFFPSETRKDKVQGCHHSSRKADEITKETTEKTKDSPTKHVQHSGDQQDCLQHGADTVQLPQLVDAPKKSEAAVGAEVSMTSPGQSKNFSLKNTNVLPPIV
# [2] = molecular target: Serine/threonine-protein kinase 17A (Homo sapiens, UniProt Q9UEE5); test: Inhibition of STK17A (unknown origin)
# [3] = molecular target: Activin receptor type-1 (Homo sapiens) (UniProt Q04771); test: Inhibition of recombinant human GST-tagged ACVR1 expressed in baculovirus expression system at 1 uM by lantha screen kinase binding assay relative to control
# Procedure, shortened: (§1)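 Binding-displacement format: the compound competes with an Alexa Fluor-conjugated tracer for binding to the kinase ATP site, rather than a peptide phosphorylation read-out.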
# [4] = molecular target: Casein kinase I isoform delta (Homo sapiens) (UniProt P48730); test: Inhibition of full length recombinant human GST-tagged CSNK1D expressed in baculovirus expression system at 1 uM by lantha screen kinase binding assay relative to control
# Casein kinase I isoform delta (Homo sapiens), sequence (P48730 whole entry, looked up, canonical isoform): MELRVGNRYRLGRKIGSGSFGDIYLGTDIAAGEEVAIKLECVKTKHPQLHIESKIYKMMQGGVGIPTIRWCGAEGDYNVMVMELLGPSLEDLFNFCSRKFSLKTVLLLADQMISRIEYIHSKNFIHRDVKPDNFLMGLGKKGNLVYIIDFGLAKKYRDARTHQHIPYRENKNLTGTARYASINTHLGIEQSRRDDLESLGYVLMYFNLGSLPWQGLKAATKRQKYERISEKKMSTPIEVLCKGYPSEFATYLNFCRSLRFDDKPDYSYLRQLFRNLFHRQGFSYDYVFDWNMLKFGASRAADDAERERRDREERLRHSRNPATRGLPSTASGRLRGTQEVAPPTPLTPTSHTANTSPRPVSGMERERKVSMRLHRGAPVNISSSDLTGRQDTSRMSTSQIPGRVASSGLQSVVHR
# [5] = molecular target: Serine/threonine-protein kinase pim-1 (Homo sapiens, UniProt P11309); test: Inhibition of PIM1 (unknown origin)
# Procedure, shortened: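 Calculated from means of duplicates differing by less than 7%.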
# [6] = molecular target: Proto-oncogene tyrosine-protein kinase ROS (Homo sapiens) (UniProt P08922); test: Inhibition of recombinant human GST-tagged ROS1 expressed in baculovirus expression system at 1 uM by lantha screen kinase binding assay relative to control; procedure, shortened: as §1
# Proto-oncogene tyrosine-protein kinase ROS (Homo sapiens), sequence (P08922 whole entry): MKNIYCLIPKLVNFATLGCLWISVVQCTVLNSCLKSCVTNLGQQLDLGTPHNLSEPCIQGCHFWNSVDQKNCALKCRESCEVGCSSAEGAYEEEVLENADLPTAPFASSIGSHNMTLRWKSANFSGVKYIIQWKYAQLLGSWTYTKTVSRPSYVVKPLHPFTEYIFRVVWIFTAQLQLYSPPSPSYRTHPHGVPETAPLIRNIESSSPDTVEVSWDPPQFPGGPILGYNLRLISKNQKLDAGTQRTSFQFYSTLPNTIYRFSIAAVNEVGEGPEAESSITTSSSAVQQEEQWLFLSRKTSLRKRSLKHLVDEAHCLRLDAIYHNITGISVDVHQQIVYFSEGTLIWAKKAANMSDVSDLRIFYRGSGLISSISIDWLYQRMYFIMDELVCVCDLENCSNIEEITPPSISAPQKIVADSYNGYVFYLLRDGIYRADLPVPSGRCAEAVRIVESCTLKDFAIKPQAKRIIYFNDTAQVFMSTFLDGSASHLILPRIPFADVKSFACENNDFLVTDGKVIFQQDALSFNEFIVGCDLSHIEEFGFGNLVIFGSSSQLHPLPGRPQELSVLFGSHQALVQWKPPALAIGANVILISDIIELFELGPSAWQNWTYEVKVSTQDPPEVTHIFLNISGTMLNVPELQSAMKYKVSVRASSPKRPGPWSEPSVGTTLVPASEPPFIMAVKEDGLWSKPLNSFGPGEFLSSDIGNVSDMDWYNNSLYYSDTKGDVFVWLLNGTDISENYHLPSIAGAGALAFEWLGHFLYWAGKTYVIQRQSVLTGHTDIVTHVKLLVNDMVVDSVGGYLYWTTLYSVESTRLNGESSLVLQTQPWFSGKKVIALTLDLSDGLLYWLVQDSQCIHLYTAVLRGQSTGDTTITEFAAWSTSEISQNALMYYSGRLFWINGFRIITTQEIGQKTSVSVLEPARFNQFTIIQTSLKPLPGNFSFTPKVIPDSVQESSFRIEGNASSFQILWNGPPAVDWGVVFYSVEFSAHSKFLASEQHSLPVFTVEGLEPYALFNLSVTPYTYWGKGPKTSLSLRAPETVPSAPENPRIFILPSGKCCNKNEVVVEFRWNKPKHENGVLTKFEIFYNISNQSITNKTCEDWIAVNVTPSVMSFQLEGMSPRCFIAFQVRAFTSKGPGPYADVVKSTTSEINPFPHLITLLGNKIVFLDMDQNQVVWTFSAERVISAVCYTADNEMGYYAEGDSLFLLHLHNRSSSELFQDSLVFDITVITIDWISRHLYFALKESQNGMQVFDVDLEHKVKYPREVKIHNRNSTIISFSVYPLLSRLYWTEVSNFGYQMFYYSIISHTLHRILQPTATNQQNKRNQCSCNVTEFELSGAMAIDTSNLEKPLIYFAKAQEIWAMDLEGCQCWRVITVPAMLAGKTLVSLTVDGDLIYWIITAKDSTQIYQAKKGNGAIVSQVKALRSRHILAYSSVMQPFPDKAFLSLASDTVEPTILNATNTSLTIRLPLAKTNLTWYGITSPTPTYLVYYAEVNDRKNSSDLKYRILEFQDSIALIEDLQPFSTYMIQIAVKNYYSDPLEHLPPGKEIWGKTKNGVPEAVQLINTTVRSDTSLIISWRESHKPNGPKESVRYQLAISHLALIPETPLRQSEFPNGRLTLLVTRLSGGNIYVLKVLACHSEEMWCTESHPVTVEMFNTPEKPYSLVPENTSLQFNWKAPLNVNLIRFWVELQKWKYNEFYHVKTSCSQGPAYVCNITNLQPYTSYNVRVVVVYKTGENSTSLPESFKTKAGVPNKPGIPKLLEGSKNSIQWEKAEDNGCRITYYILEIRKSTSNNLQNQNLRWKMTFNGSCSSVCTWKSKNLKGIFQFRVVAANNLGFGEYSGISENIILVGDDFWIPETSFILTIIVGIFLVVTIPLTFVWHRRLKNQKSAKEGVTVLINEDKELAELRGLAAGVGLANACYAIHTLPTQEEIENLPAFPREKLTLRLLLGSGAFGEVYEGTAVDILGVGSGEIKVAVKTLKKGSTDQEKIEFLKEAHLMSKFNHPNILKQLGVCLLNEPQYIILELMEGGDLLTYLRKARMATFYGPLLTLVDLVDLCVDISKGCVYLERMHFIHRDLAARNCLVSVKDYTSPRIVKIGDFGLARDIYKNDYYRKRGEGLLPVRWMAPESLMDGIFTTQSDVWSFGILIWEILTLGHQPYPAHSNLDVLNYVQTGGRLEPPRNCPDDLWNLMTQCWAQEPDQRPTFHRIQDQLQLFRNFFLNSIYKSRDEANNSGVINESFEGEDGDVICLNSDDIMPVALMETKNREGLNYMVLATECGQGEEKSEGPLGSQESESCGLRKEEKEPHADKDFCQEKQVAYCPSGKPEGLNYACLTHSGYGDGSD
# [7] = molecular target: Serine/threonine-protein kinase 26 (Homo sapiens) (UniProt Q9P289); test: Inhibition of full length recombinant human GST-tagged MST4 expressed in baculovirus expression system at 1 uM by lantha screen kinase binding assay relative to control
# Serine/threonine-protein kinase 26 (Homo sapiens), sequence (Q9P289 2-416 limits assumed): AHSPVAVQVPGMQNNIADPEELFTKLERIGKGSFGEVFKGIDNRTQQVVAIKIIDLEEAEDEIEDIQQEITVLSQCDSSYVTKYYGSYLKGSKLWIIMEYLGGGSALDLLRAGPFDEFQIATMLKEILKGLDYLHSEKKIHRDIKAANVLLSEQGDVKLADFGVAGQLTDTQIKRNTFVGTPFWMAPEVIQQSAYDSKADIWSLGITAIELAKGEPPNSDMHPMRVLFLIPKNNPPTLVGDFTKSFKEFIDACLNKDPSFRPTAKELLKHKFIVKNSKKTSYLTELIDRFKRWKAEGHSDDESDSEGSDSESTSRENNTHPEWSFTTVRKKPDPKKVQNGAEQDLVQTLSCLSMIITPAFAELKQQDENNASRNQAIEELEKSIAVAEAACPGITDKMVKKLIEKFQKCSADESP
# [8] = molecular target: Serine/threonine-protein kinase D2 (Homo sapiens) (UniProt Q9BZL6); test: Inhibition of full length recombinant human GST-tagged PRKD2 expressed in baculovirus expression system at 1 uM by lantha screen kinase binding assay relative to control
# [9] = molecular target: Epidermal growth factor receptor (Homo sapiens, UniProt P00533); test: Inhibition of recombinant human GST-tagged EGFR expressed in baculovirus expression system at 1 uM by lantha screen kinase binding assay relative to control; procedure, shortened: as §1
# [10] = molecular target: T1, Myosin light chain kinase 2, skeletal/cardiac muscle (Homo sapiens, UniProt Q9H1R3); test: Inhibition of full length recombinant human N-terminal GST-tagged MLCK expressed in baculovirus expression system by lantha screen kinase binding assay; procedure, shortened: as §1
# T1 sequence (Q9H1R3 whole entry): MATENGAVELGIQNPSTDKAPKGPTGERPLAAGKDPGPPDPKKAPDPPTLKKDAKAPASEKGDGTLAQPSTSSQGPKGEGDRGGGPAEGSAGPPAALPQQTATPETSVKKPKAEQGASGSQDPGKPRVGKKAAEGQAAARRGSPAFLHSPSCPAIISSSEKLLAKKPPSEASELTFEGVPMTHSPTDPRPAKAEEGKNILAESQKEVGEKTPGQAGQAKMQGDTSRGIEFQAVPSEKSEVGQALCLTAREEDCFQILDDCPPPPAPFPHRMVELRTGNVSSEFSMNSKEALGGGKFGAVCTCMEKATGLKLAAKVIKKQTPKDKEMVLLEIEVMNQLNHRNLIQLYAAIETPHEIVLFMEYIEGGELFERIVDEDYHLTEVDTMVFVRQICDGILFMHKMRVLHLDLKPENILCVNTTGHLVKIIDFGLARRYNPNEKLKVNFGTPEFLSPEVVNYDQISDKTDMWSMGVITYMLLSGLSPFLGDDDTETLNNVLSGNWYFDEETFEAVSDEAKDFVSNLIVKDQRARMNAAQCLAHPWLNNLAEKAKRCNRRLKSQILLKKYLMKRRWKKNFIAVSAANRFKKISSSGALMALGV
# [11] = molecular target: T1, Myosin light chain kinase 2, skeletal/cardiac muscle; test: Inhibition of full length recombinant human N-terminal GST-tagged skeletal MYLK2 expressed in baculovirus expression system at 1 uM by lantha screen kinase binding assay relative to control; procedure, shortened: as §1
# [12] = molecular target: T1, Myosin light chain kinase 2, skeletal/cardiac muscle; test: Inhibition of full length recombinant human N-terminal GST-tagged MLCK expressed in baculovirus expression system at 1 uM by lantha screen kinase binding assay relative to control; procedure, shortened: as §1
# [13] = molecular target: MAP kinase-interacting serine/threonine-protein kinase 1 (Homo sapiens) (UniProt Q9BUB5); test: Inhibition of full length recombinant human N-terminal GST-tagged MKNK1 expressed in insect cells at 1 uM by lantha screen kinase binding assay relative to control; procedure, shortened: as §1
# [14] = molecular target: Serine/threonine-protein kinase 17A (Homo sapiens) (UniProt Q9UEE5); test: Inhibition of STK17A (unknown origin) at 1 uM relative to control
# [15] = molecular target: T2, Dual specificity protein kinase CLK3 (Homo sapiens, UniProt P49761); test: Inhibition of recombinant human GST-tagged CLK3 expressed in baculovirus expression system at 1 uM by lantha screen kinase binding assay relative to control; procedure, shortened: as §1
# [16] = molecular target: BDNF/NT-3 growth factors receptor (Homo sapiens) (UniProt Q16620); test: Inhibition of recombinant human His-tagged NTRK2 expressed in baculovirus expression system at 1 uM by lantha screen kinase binding assay relative to control; procedure, shortened: as §1
# [17] = molecular target: Casein kinase I isoform gamma-2 (Homo sapiens) (UniProt P78368); test: Inhibition of full length recombinant human His-tagged CSNK1G2 expressed in baculovirus expression system at 1 uM by lantha screen kinase binding assay relative to control
# Casein kinase I isoform gamma-2 (Homo sapiens), sequence (P78368 whole entry, looked up, canonical isoform): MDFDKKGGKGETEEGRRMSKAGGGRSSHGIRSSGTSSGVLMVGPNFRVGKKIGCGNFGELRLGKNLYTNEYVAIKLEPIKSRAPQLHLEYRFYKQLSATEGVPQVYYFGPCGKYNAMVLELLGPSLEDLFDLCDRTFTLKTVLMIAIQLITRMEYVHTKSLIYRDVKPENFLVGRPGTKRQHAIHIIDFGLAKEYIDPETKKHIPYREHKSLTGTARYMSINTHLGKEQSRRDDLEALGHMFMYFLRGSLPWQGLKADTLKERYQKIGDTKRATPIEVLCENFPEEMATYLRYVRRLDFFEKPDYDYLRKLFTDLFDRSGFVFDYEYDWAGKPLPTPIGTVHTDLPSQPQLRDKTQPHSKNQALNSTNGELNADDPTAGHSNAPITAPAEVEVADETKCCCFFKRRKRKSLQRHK
# [18] = molecular target: Glycogen synthase kinase-3 beta (Homo sapiens) (UniProt P49841); test: Inhibition of full length recombinant human His-tagged GSK3beta expressed in baculovirus expression system at 5 uM by lantha screen kinase binding assay relative to control; procedure, shortened: as §1
# [19] = molecular target: Casein kinase I isoform gamma-3 (Homo sapiens) (UniProt Q9Y6M4); test: Inhibition of full length recombinant human GST-tagged CSNK1G3 expressed in baculovirus expression system at 5 uM by lantha screen kinase binding assay relative to control
# [20] = molecular target: Dual specificity protein kinase CLK4 (Homo sapiens, UniProt Q9HAZ1); conditions: 5 uM
# [21] = molecular target: Serine/threonine-protein kinase 26 (Homo sapiens) (UniProt Q9P289); test: Inhibition of full length recombinant human GST-tagged MST4 expressed in baculovirus expression system at 5 uM by lantha screen kinase binding assay relative to control
# [22] = molecular target: Dual specificity tyrosine-phosphorylation-regulated kinase 3 (Homo sapiens) (UniProt O43781); test: Inhibition of full length recombinant human GST-tagged DYRK3 expressed in baculovirus expression system at 5 uM by lantha screen kinase binding assay relative to control
# [23] = molecular target: Dual specificity tyrosine-phosphorylation-regulated kinase 4 (Homo sapiens) (UniProt Q9NR20); test: Inhibition of full length recombinant human GST-tagged DYRK4 expressed in baculovirus expression system at 5 uM by lantha screen kinase binding assay relative to control
# [24] = molecular target: Myosin light chain kinase, smooth muscle (Homo sapiens) (UniProt Q15746); test: Inhibition of recombinant human GST-tagged MYLK expressed in baculovirus expression system at 5 uM by lantha screen kinase binding assay relative to control; procedure, shortened: as §1
# [25] = molecular target: Casein kinase I isoform delta (Homo sapiens) (UniProt P48730); test: Inhibition of full length recombinant human GST-tagged CSNK1D expressed in baculovirus expression system at 5 uM by lantha screen kinase binding assay relative to control
# [26] = molecular target: Casein kinase I isoform epsilon (Homo sapiens) (UniProt P49674); test: Inhibition of full length recombinant human His-tagged CSNK1E expressed in baculovirus expression system at 5 uM by lantha screen kinase binding assay relative to control
# [27] = molecular target: Casein kinase I isoform gamma-2 (Homo sapiens) (UniProt P78368); test: Inhibition of full length recombinant human His-tagged CSNK1G2 expressed in baculovirus expression system at 5 uM by lantha screen kinase binding assay relative to control; procedure, shortened: as §1
# [28] = molecular target: Serine/threonine-protein kinase pim-2 (Homo sapiens) (UniProt Q9P1W9); test: Inhibition of full length recombinant human GST-tagged PIM2 expressed in baculovirus expression system at 5 uM by lantha screen kinase binding assay relative to control
# Serine/threonine-protein kinase pim-2 (Homo sapiens), sequence (Q9P1W9 whole entry, looked up): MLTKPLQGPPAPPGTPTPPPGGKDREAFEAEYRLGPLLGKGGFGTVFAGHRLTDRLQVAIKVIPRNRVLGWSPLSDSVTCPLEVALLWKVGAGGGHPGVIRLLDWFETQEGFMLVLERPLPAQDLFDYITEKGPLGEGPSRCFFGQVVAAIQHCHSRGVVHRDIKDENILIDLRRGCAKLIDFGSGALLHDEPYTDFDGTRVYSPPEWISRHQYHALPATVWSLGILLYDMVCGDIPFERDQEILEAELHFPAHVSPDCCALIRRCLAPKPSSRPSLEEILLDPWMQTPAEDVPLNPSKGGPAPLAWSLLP
# [29] = molecular target: Proto-oncogene tyrosine-protein kinase ROS (Homo sapiens) (UniProt P08922); test: Inhibition of recombinant human GST-tagged ROS1 expressed in baculovirus expression system at 5 uM by lantha screen kinase binding assay relative to control; procedure, shortened: as §1
# [30] = molecular target: T2, Dual specificity protein kinase CLK3; test: Inhibition of recombinant human GST-tagged CLK3 expressed in baculovirus expression system at 5 uM by lantha screen kinase binding assay relative to control; procedure, shortened: as §1
# [31] = molecular target: Dual specificity protein kinase CLK2 (Homo sapiens) (UniProt P49760); test: Inhibition of recombinant human GST-tagged CLK2 expressed in baculovirus expression system at 5 uM by lantha screen kinase binding assay relative to control; procedure, shortened: as §1
# [32] = molecular target: Serine/threonine-protein kinase 17A (Homo sapiens) (UniProt Q9UEE5); test: Inhibition of STK17A (unknown origin) at 5 uM relative to control
structure (smiles),measurement,setting,value
O=C1OCC/C1=C\c1ccc2ncsc2c1,Activity,HEK293,Non-toxic
O=C1NC(=S)S/C1=C\c1ccc2ncccc2c1,inhibition,[1],39%
same,IC50,[2],12.8 nM
same,inhibition,[3],37%
same,inhibition,[4],11%
same,IC50,[5],103 nM
same,inhibition,[6],5%
same,inhibition,[7],inactive
same,inhibition,[8],19%
same,inhibition,[9],inactive
same,IC50,[10],157 nM
same,inhibition,[11],35%
same,inhibition,[12],89%
same,inhibition,[13],44%
same,inhibition,[14],97%
same,inhibition,[15],95%
same,inhibition,[16],3%
same,inhibition,[17],43%
O=C1NC(=S)S/C1=C\c1ccc2ncsc2c1,inhibition,[18],8%
same,inhibition,[19],inactive
same,inhibition,[20],98%
same,inhibition,[21],inactive
same,inhibition,[22],7%
same,inhibition,[23],inactive
same,inhibition,[24],inactive
same,inhibition,[25],inactive
same,inhibition,[26],inactive
same,inhibition,[27],inactive
same,inhibition,[28],inactive
same,inhibition,[29],inactive
same,inhibition,[30],44%
same,inhibition,[31],65%
CC1C/C(=C\c2ccc3c(c2)CCO3)C(=O)O1 (stereo not drawn),inhibition,[32],28%

# Reference: ChEMBL document CHEMBL3774321, “Systematic diversification of benzylidene heterocycles yields novel inhibitor scaffolds selective for Dyrk1A, Clk1 and CK2” (Eur J Med Chem, 2016)
